Results on twelve compounds are retold here after ChEMBL document CHEMBL3861979, “Polyprenylated Benzoylphloroglucinols with DNA Polymerase Inhibitory Activity from the Fruits of Garcinia schomburgkiana” (J Nat Prod, 2016).

Assay [1] is described as follows: Cytotoxicity against human HeLa cells assessed as reduction in cell viability after 24 hrs by MTT assay. To be noted: read-out: LD50 (the source's name). In kind it is functional. Summed up: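 HeLa human cervical cancer cultured cells. Potency is expressed as median lethal dose (LD50). Values are mean ± SD of five independent experiments.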
In a further assay the target is T1, DNA polymerase lambda (Homo sapiens, UniProt Q9UGP5).
T1 sequence (Q9UGP5 whole entry): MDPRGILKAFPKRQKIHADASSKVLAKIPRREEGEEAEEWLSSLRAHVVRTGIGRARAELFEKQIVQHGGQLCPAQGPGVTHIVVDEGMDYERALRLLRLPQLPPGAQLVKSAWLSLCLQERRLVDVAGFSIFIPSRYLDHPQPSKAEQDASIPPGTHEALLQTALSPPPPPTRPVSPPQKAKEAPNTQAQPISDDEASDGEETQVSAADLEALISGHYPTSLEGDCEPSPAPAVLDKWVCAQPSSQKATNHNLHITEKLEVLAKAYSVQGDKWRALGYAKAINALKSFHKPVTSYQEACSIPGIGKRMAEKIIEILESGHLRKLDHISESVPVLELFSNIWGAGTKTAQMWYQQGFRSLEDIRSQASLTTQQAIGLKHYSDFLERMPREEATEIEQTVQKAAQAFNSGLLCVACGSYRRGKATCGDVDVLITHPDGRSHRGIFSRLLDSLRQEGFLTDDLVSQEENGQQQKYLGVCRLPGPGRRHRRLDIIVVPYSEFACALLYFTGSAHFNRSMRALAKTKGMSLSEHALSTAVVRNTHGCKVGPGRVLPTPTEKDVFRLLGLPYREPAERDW
Put plainly: Inhibition of recombinant human His-tagged DNA polymerase lambda assessed as reduction in [3H]dTTP incorporation using poly(dA)/oligo(dT)18 as template/primer preincubated for 10 mins followed by template/primer addition measured after 60 mins. Summed up: (§1)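 IC50 values are given as mean ± SD from three independent experiments.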

A short description of assay [2]: Inhibition of calf thymus DNA polymerase alpha assessed as reduction in [3H]dTTP incorporation using poly(dA)/oligo(dT)18 as template/primer preincubated for 10 mins followed by template/primer addition measured after 60 mins. The arrangement: species or system Bos taurus. Summed up:
as §1

One may read the IC50 as the concentration that inhibits the measured activity by half. Take `CC(C)=CCC[C@@]1(C)[C@H](C/C=C(\C)C/C=C/C(C)(C)O)C[C@]2(CC=C(C)C)C(=O)[C@@]1(CC=C(C)C)C(=O)C(C(=O)c1ccc(O)c(O)c1)=C2O`: the CC50 in assay [1] was determined as 73.4 µM. Besides, the values for the 50% inhibitory concentration (IC50) (at DNA polymerase lambda; in assay [2]) were 5.6 µM and 8.8 µM, respectively.
For `C=C(C)[C@H](O)CC/C(C)=C/C[C@@H]1C[C@]2(CC=C(C)C)C(=O)[C@@](CC=C(C)C)(C(=O)C(C(=O)c3ccc(O)c(O)c3)=C2O)[C@@]1(C)CCC=C(C)C`, the CC50 in assay [1] is 9.8 µM. In addition, the 50% inhibitory concentration (IC50) on DNA polymerase lambda worked out at 5 µM; in assay [2], 6.3 µM.
For the compound `CC(C)=CC[C@@H]1C[C@]2(CC=C(C)C)C(=O)[C@@]3(CC=C(C)C)C(O[C@@H](C(C)(C)O)CC[C@@]13C)C(C(=O)c1ccc(O)c(O)c1)=C2O` (some centres undefined), in assay [1], the CC50 is 6.5 µM. Besides, the IC50 at DNA polymerase lambda is 7.4 µM; in assay [2] it was 5.6 µM.
For `CC(C)=CCC/C(C)=C/C[C@@H]1C[C@]2(CC=C(C)C)C(=O)[C@@](CC=C(C)C)(C(=O)C(C(=O)c3ccc(O)c(O)c3)=C2O)[C@@]1(C)CCC=C(C)C` [OBLONGIFOLIN C], the CC50 in assay [1] was 7.3 µM. The IC50 on DNA polymerase lambda is 5.2 µM; in assay [2] it was 5.7 µM.
As to `CC(C)=CCC/C(C)=C/CC1(CC=C(C)C)C(O)=C(C(=O)c2ccc(O)c(O)c2)C(=O)C2=C1OC(C)(C)C=C2` (centres undefined), in assay [1], the CC50 was 50.8 µM. Also, the IC50 was found to be 6.2 µM on DNA polymerase lambda and 7.9 µM in assay [2].
Consider `Cc1cn([C@H]2CC[C@@H](COP(=O)(O)OP(=O)(O)OP(=O)(O)O)O2)c(=O)[nH]c1=O`, for which the CC50 in assay [1] was more than 200 µM. Besides, the IC50 on DNA polymerase lambda was 28.7 µM; in assay [2], more than 200 µM.
For `C[C@@]1(CO)[C@H](O)CC[C@@]2(C)[C@H]1CC[C@H]1C[C@@H]3C[C@@]12CC[C@]3(O)CO` [APHIDICOLIN], in assay [1], the CC50 worked out at 22 µM. Besides, the values for the IC50 (at DNA polymerase lambda; in assay [2]) were more than 200 µM and 19.6 µM, respectively.
Consider `C=C(C)[C@@H](O)CC/C(C)=C/C[C@@H]1C[C@]2(CC=C(C)C)C(=O)[C@@](CC=C(C)C)(C(=O)C(C(=O)c3ccc(O)c(O)c3)=C2O)[C@@]1(C)CCC=C(C)C`, for which the CC50 in assay [1] was 9.9 µM. Moreover, the IC50 is 5.8 µM at DNA polymerase lambda and 6.4 µM in assay [2].
As for `C=C(C)C(O)C[C@@H]1C[C@]2(CC=C(C)C)C(=O)[C@@](CC=C(C)C)(C(=O)C(C(=O)c3ccc(O)c(O)c3)=C2O)[C@@]1(C)CCC=C(C)C` (some centres undefined), in assay [1], the CC50 was found to be 66.5 µM. Also, the IC50 at DNA polymerase lambda came to 8.8 µM; in assay [2], 8.6 µM.
Turning to `CC(C)=CCC[C@@]1(C)[C@H](CC=C(C)C)C[C@]2(CC=C(C)C)C(=O)[C@@]1(CC=C(C)C)C(=O)C(C(=O)c1cccc(O)c1)=C2O`, the CC50 in assay [1] was determined as 10.2 µM. For the same compound, the IC50 at DNA polymerase lambda is 5.7 µM; in assay [2], 6.5 µM.
For `CC(C)=CCC[C@@]1(C)[C@H](CC=C(C)C)C[C@]2(CC=C(C)C)C(=O)[C@@]1(CC=C(C)C)C(=O)C(C(=O)c1ccc(O)c(O)c1)=C2O` [GUTTIFERONE K], the 50% inhibitory concentration (IC50) on DNA polymerase lambda amounted to 5.4 µM.
In the case of `CC(C)=CCC/C(C)=C/C[C@@H]1C[C@]2(CC=C(C)C)C(=O)[C@@]3(CC=C(C)C)C(O[C@@H](C(C)(C)O)CC[C@@]13C)C(C(=O)c1ccc(O)c(O)c1)=C2O` (some centres undefined), in assay [1], the CC50 was 5.9 µM. For the same compound, the IC50 at DNA polymerase lambda was 6.9 µM; in assay [2] it was 5.4 µM.
